Reference: ChEMBL document CHEMBL1156334, “New Angiopep-modified doxorubicin (ANG1007) and etoposide (ANG1009) chemotherapeutics with increased brain penetration” (J Med Chem, 2010)

Assays:
NCI-H460 = assay: Cytotoxicity against human NCI-H460 cells after 48 hrs by [3H]thymidine incorporation assay; assay type: functional, cell-based
In short: (§1)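 Tumor cells were seeded at 5000 per well and exposed to increasing drug concentrations for 48 h. The medium was then aspirated and cells pulse-labeled for 2 h at 37 °C in fresh medium with 2 μCi/mL [methyl-3H]thymidine. Cells were harvested and tritium was counted by scintillation. Incorporation was plotted against concentration to estimate IC50.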

[1] = Cell cycle arrest in human U87MG cells assessed as accumulation at G0/G1 phase at 1 uM after 24 hrs by flow cytometry; assay type: functional, cell-based; settings: U-87MG ATCC
In short: (§2)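 Exponentially growing U87 MG cells in flasks were treated with drug or left untreated as controls. Cells were trypsinized, washed twice in PBS, fixed in 70% ice-cold ethanol, and stained with 50 μg/mL propidium iodide plus 0.5 mg/mL RNase in 10 mM Tris, 5 mM MgCl2. DNA content was measured by flow cytometry and given as % of cells per phase, from one representative of three experiments.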

[2] = Cell cycle arrest in human U87MG cells assessed as accumulation at G2/M phase at 1 uM after 24 hrs by flow cytometry; assay type: functional, cell-based; settings: U-87MG ATCC; in short: as §2
[3] = Cytotoxicity against human U87MG cells after 48 hrs by [3H]thymidine incorporation assay; assay type: functional, cell-based, U-87MG ATCC; settings: U-87 MG; in short: as §1
Brain = assay: Drug uptake in perfused mouse brain assessed as blood-brain transfer coefficient; assay type: ADME, tissue-based; settings: in vivo
In short: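 In situ brain perfusion was done in adult male CD-1 mice. Radiolabeled drug in Krebs/bicarbonate buffer (gassed 95% O2/5% CO2, pH 7.4, 37 °C) was infused into the carotid artery for 0.5, 1, 2 or 4 min, then washed out tracer-free for 60 s. Brain homogenate radioactivity was counted (γ or liquid scintillation) and expressed as apparent Vd. Vd versus time was fitted by least-squares regression.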

[4] = Cell cycle arrest in human U87MG cells assessed as accumulation at S phase at 1 uM after 24 hrs by flow cytometry; assay type: functional, cell-based; settings: U-87MG ATCC; in short: as §2
SK-HEP1 = assay: Cytotoxicity against human SKHEP1 cells after 48 hrs by [3H]thymidine incorporation assay; assay type: functional, cell-based; in short: as §1
[5] = Cell cycle arrest in human U87MG cells assessed as accumulation at G0/G1 phase at 33 nM after 24 hrs by flow cytometry; assay type: functional, cell-based; settings: U-87MG ATCC; in short: as §2
[6] = Cell cycle arrest in human U87MG cells assessed as accumulation at G2/M phase at 33 nM after 24 hrs by flow cytometry; assay type: functional, cell-based; settings: U-87MG ATCC; in short: as §2
[7] = Cell cycle arrest in human U87MG cells assessed as accumulation at S phase at 33 nM after 24 hrs by flow cytometry; assay type: functional, cell-based; settings: U-87MG ATCC; in short: as §2
[8] = Cell cycle arrest in human U87MG cells assessed as accumulation at S phase at 100 nM after 24 hrs by flow cytometry; assay type: functional, cell-based; settings: U-87MG ATCC; in short: as §2
[9] = Cell cycle arrest in human U87MG cells assessed as accumulation at G0/G1 phase at 100 nM after 24 hrs by flow cytometry; assay type: functional, cell-based; settings: U-87MG ATCC; in short: as §2
[10] = Cell cycle arrest in human U87MG cells assessed as accumulation at G2/M phase at 100 nM after 24 hrs by flow cytometry; assay type: functional, cell-based; settings: U-87MG ATCC; in short: as §2
[11] = Cell cycle arrest in human U87MG cells assessed as accumulation at G0/G1 phase at 3 uM after 24 hrs by flow cytometry; assay type: functional, cell-based; settings: U-87MG ATCC; in short: as §2
[12] = Cell cycle arrest in human U87MG cells assessed as accumulation at G2/M phase at 3 uM after 24 hrs by flow cytometry; assay type: functional, cell-based; settings: U-87MG ATCC; in short: as §2
[13] = Cell cycle arrest in human U87MG cells assessed as accumulation at S phase at 3 uM after 24 hrs by flow cytometry; assay type: functional, cell-based; settings: U-87MG ATCC; in short: as §2

Compound | IC50 (NCI-H460) [nM] | Activity [1] [%] | Activity [2] [%] | IC50 [3] [nM] | Kin (Brain) | Activity [4] [%] | IC50 (SK-HEP1) [nM] | Activity [5] [%] | Activity [6] [%] | Activity [7] [%] | Activity [8] [%] | Activity [9] [%] | Activity [10] [%] | Activity [11] [%] | Activity [12] [%] | Activity [13] [%]
COc1cc([C@@H]2c3cc4c(cc3[C@@H](O[C@@H]3O[C@@H]5CO[C@@H](C)O[C@H]5[C@H](O)[C@H]3OC(=O)CCCC(=O)NCCCC[C@H](NC(=O)CNC(=O)[C@H](CCCNC(=N)N)NC(=O)[C@H](CO)NC(=O)CNC(=O)CNC(=O)[C@H](Cc3ccc(O)cc3)NC(=O)[C@H](Cc3ccccc3)NC(=O)[C@H](Cc3ccccc3)NC(=O)[C@@H](NC(=O)CCCC(=O)O[C@H]3[C@H](O[C@@H]5c6cc7c(cc6[C@@H](c6cc(OC)c(OC(=O)CN(C)C)c(OC)c6)[C@H]6C(=O)OC[C@@H]65)OCO7)O[C@@H]5CO[C@@H](C)O[C@H]5[C@@H]3O)C(C)O)C(=O)N[C@@H](CCCNC(=N)N)C(=O)N[C@@H](CC(N)=O)C(=O)N[C@@H](CC(N)=O)C(=O)N[C@@H](Cc3ccccc3)C(=O)N[C@@H](CCCCNC(=O)CCCC(=O)O[C@H]3[C@H](O[C@@H]5c6cc7c(cc6[C@@H](c6cc(OC)c(OC(=O)CN(C)C)c(OC)c6)[C@H]6C(=O)OC[C@@H]65)OCO7)O[C@@H]5CO[C@@H](C)O[C@H]5[C@@H]3O)C(=O)N[C@H](C(=O)N[C@@H](CCC(=O)O)C(=O)N[C@@H](CCC(=O)O)C(=O)N[C@@H](Cc3ccc(O)cc3)C(=O)O)[C@@H](C)O)[C@H]3COC(=O)[C@H]23)OCO4)cc(OC)c1OC(=O)CN(C)C (some centres undefined) | 148 | 25.7 | 70.8 | 330 | 22 10^-4ml/g/s | 3.3 | 48 | – | – | – | – | – | – | – | – | –
COc1cccc2c1C(=O)c1c(O)c3c(c(O)c1C2=O)C[C@@](O)(C(=O)COC(=O)CCC(=O)NCCCC[C@H](NC(=O)CNC(=O)[C@H](CCCNC(=N)N)NC(=O)[C@H](CO)NC(=O)CNC(=O)CNC(=O)[C@H](Cc1ccc(O)cc1)NC(=O)[C@H](Cc1ccccc1)NC(=O)[C@H](Cc1ccccc1)NC(=O)[C@@H](NC(=O)CCC(=O)OCC(=O)[C@]1(O)Cc2c(O)c4c(c(O)c2[C@@H](O[C@H]2C[C@H](N)[C@H](O)[C@H](C)O2)C1)C(=O)c1c(OC)cccc1C4=O)C(C)O)C(=O)N[C@@H](CCCNC(=N)N)C(=O)N[C@@H](CC(N)=O)C(=O)N[C@@H](CC(N)=O)C(=O)N[C@@H](Cc1ccccc1)C(=O)N[C@@H](CCCCNC(=O)CCC(=O)OCC(=O)[C@]1(O)Cc2c(O)c4c(c(O)c2[C@@H](O[C@H]2C[C@H](N)[C@H](O)[C@H](C)O2)C1)C(=O)c1c(OC)cccc1C4=O)C(=O)N[C@H](C(=O)N[C@@H](CCC(=O)O)C(=O)N[C@@H](CCC(=O)O)C(=O)N[C@@H](Cc1ccc(O)cc1)C(=O)O)[C@@H](C)O)C[C@@H]3O[C@H]1C[C@H](N)[C@H](O)[C@H](C)O1 (some centres undefined) | 7.3 | – | – | 6 | 31 10^-4ml/g/s | – | 4.6 | 32.3 | 57.3 | 10.1 | – | – | – | – | – | –
COc1cccc2c1C(=O)c1c(O)c3c(c(O)c1C2=O)C[C@@](O)(C(=O)CO)C[C@@H]3O[C@H]1C[C@H](N)[C@H](O)[C@H](C)O1 [DOXORUBICIN] | 11 | – | – | 18 | 2.5 10^-4ml/g/s | – | 10 | – | – | – | 8.9 | 30.8 | 59.9 | – | – | –
COc1cc([C@@H]2c3cc4c(cc3[C@@H](O[C@@H]3O[C@@H]5CO[C@@H](C)O[C@H]5[C@H](O)[C@H]3O)[C@H]3COC(=O)[C@H]23)OCO4)cc(OC)c1O [ETOPOSIDE] | 90 | – | – | 145 | 0.9 10^-4ml/g/s | – | 62 | – | – | – | – | – | – | 8.9 | 87 | 4.2
CC(=O)O[C@H]1C(=O)[C@@]2(C)[C@H]([C@H](OC(=O)c3ccccc3)[C@]3(O)C[C@H](OC(=O)[C@H](O)[C@@H](NC(=O)c4ccccc4)c4ccccc4)C(C)=C1C3(C)C)[C@]1(OC(C)=O)CO[C@@H]1C[C@@H]2O [PACLITAXEL] | – | – | – | – | 6.9 10^-4ml/g/s | – | – | – | – | – | – | – | – | – | – | –
